High-throughput results from PubChem BioAssay.
Rows were chosen to be rich in hits. Some 4.4% of all compounds tested hit in one or more screens of this group.
Calb FLC – C. albicans growth inhibition with fluconazole, primary screen, CaCi-2 strain, Alamar Blue fluorescence; growth inhibition, % (test concentration not listed); hit rate 0.57% among 300,000; C. albicans CaCi-2 (fluconazole-resistant clinical isolate) + fluconazole, 48 h; AID 1979, 2009;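 active = growth inhibition above about 58% in most replicates, limit read from the data, passing the limit was not always enough; inconclusive = exactly half the replicates above a set limit; inactive = most replicates below a set limit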;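 note: all wells also contain fluconazole at 8 µg/ml as a sub-toxic cotreatment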
HIF act – HIF pathway transcriptional activators, primary screen, cell-based, U2OS HRE-luciferase, luminescence; U2OS HRE-luciferase reporter; normalized: DMSO 0%, desferrioxamine 100%; activation, % at 7.5 µM (by protocol); hit rate 0.32% among 300,000; AID 1910, 2009;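 active = mean activation of at least 10% of the iron chelator positive control signal, with at least half of replicates also reaching 10%; inconclusive = mean and replicate majority disagree about reaching 10%; inactive = mean and most replicates under 10%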
HSF1 inhib – HSF1 inhibitors in luciferase reporter cells, primary screen, cell-based, NIH3T3, luminescence; NIH3T3-HGL HSE-luciferase, MG132-induced, luminescence 8 h; active compounds read low; activity change, negative = inhibition, % at 7.5 µM (by protocol); hit rate 0.77% among 300,000; AID 2098, 2009;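 active = more than half of replicate wells show activity change below -50%, luminescence cut by over half; inconclusive = some wells, but at most half, below -50%; inactive = no replicate well below -50%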;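 note: luciferase reports HSF-1 transcriptional activity via heat shock element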
HSF1 activator – HSF-1 activators, primary screen, NIH3T3-HGL cells, MG132 stress, luminescence, single point; activation, % at 9 µM; NIH3T3-HGL HSF-1 luciferase reporter, 8 h; 100% = twice DMSO control signal; hit rate 1.7% among 300,000; AID 504408, 2011;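 active = mean replicate activation of at least 50% with a set share of replicates each reaching 50%; inconclusive = only one of those two conditions met; inactive = mean below 50% and too few replicates reaching it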
T cruzi repl – inhibitors of intracellular T. cruzi growth, primary screen, luminescence, NIH3T3 host cells; T. cruzi beta-gal in NIH3T3, 90 h; inhibition, % (no concentration beside the values); hit rate 1.4% among 300,000; AID 1885, 2009;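 active = mean inhibition across valid replicates above about 55%, limit read from the data; inconclusive = mean below that limit but half or more replicates reach it; inactive = mean below it, under half of replicates reach it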;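 note: signal also drops with host cell toxicity which is not excluded here; higher percent means less beta-gal luminescence so fewer parasites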
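compound dosing = single 50 nL compound addition per well in DMSO | material = NIH/3T3 host cells with β-galactosidase reporter T. cruzi | input = 5,000 host fibroblasts per well | timing = ≥90 h infection period, 3 h prior cell attachment | read-out basis = percent inhibition of parasite-derived β-gal signal | detection = GalScreen β-gal luminescence, detergent lysis, 60 min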
Of the large screens only hits and unclear results are named; the others gave an inactive call.

COc1ccccc1NC(=O)COc1ccccc1	Calb FLC inconclusive
CC(=O)c1ccc(NC(=S)Nc2cccc3ccccc23)cc1	HSF1 inhib -67
O=C(CCCc1nc2ccccc2s1)NNC(=O)CCN1CCN(Cc2ccccc2)CC1	none
CC(=O)Nc1ccc(S(=O)(=O)NCc2csc(C)n2)cc1	HSF1 inhib -87
CCN(CC)CCCNc1nc2cc(OC)c(OC)cc2c2nc(-c3ccccc3)nn12	Calb FLC inconclusive, T cruzi repl 61
O=C(c1ccc2c(=O)n(Cc3ccccc3Cl)c(=S)[nH]c2c1)N1CCOCC1	none
O=C(N/N=C/c1cc(Cl)cc([N+](=O)[O-])c1O)c1ccc2c(c1)OCO2	T cruzi repl 57
CC1=C(C(=O)OCCOc2ccccc2)C(c2ccc(C)o2)C2=C(CC(C)(C)CC2=O)N1 (stereo unspecified)	none
Cc1cc(C(=O)N/N=C/c2cc(Cl)cc([N+](=O)[O-])c2O)c2ccccc2n1	Calb FLC 79
Cc1[nH]c2ccccc2c1/C=C/C(=O)c1ccccc1	none
COc1ccc2c(/C=C/c3cc[n+](C)cc3)c[nH]c2c1	none
O=C(NCc1cccnc1)c1ccc(-c2ccc(Cl)cc2)o1	none
CC(=O)Nc1ccc(S(=O)(=O)N2CCC(C(=O)NCCC(=O)NCc3ccccc3)CC2)cc1	none
O=C(Nc1ccc2ccccc2c1)c1cnccn1	none
c1ccc(C2[C@H]3CN(Cc4cccnc4)[C@H](c4ccccc4)C34CC2(c2ccccc2)C4)cc1 (stereo partly specified)	none
CCOC(=O)c1ccc(N2C(=O)CC(C)(CC)CC2=O)cc1	none
CC(=O)N1NC(=Nc2ccccc2)SC1(C)C	none
COc1cc2nc(Nc3ccc(C)c(C)c3)nc(N)c2cc1OC	T cruzi repl 56.1
Cc1nc(-c2ccc(Cl)cc2)sc1C1(C)CC(c2ccc(Cl)cc2)=NO1 (stereo unspecified)	HSF1 inhib -63
FC(F)(F)c1cccc(CN2CCC(c3cc(-c4cccs4)n[nH]3)CC2)c1	T cruzi repl 61
CCOc1cc(/C=C2\CCCc3c2nc2ccccc2c3C(=O)O)ccc1OC	HSF1 activator 56
CC1=C(C#N)C(=O)NC(C)(C)C1	none
CCCCOc1ccc(-c2cn3ccccc3n2)cc1[N+](=O)[O-]	HSF1 activator 63
CCCCCCN(C(=O)CCCCCN1C(=O)NC(c2ccc(-c3ccccc3)cc2)C(C(=O)OCc2ccccc2)=C1C)C(C(=O)NCCCC)c1ccc(OCC(=O)OC)c(C(=O)OC)c1 (stereo unspecified)	none
CC(=O)N1CCN(c2nnc(-c3ccc(C)cc3)c3ccccc23)CC1	none
CCOc1ccc(/C=C(\C#N)C(=O)NC2CC2)c(OCC)c1	none
O=C(/C=C/Nc1ccc(F)cc1)c1ccc(Br)cc1	HSF1 activator 65.4
C=CCn1c(SCC(=O)Nc2ccc3c(c2)OCO3)nnc1-c1ccccc1OC	none
O=C(NCc1cccnc1)c1ccc(-c2cc(Cl)ccc2Cl)o1	T cruzi repl 56
CC(=O)c1ccccc1OC(=O)COc1ccc(Cl)cc1C	none
Cc1ccc(Sc2cc(NCCCO)c([N+](=O)[O-])c3nonc23)cc1	T cruzi repl 56
CCOc1ccccc1CNC(=O)CCn1ccc2cc(S(=O)(=O)N3CCCCC3)ccc21	HSF1 inhib -73.3
O=C1CC(N(Cc2ccc3c(c2)OCO3)C(=O)Nc2ccc(F)cc2)C(=O)N1c1ccccc1 (stereo unspecified)	HSF1 activator 57
CCCn1c(C)cc(C(=O)COc2ccc(C)nc2[N+](=O)[O-])c1C	none
O=C(O)c1ccc(NC2CC(=O)N(Cc3ccccc3)C2=O)cc1 (stereo unspecified)	none
O=C(Nc1ccccc1)c1ccc(N2CCN(c3ccccc3)CC2)c(S(=O)(=O)N2CCOCC2)c1	T cruzi repl 56
O=c1c2cc(N3CCOCC3)ccc2[nH]c(=S)n1Cc1ccccn1	HSF1 activator 67
COc1cc(CNCCN2CCOCC2)ccc1OCc1ccc(Cl)cc1	none
COCc1c(C(=O)OC/C(O)=C(\C#N)c2nc3ccccc3[nH]2)oc2ccccc12	none
COc1cccc(N(CC(=O)Nc2cccnc2)S(C)(=O)=O)c1	HSF1 inhib -81
O=C(Oc1c(Cl)cc(Cl)c2cccnc12)N1CCOCC1	Calb FLC 92
CNC(=O)c1c(Cl)cnn1-c1ccc(C)cc1	HSF1 activator inconclusive
CCCCCn1cnc2sc(-c3ccccc3)cc2c1=O	HSF1 activator 57
CC1(C)Cc2nc(NCCN3CCOCC3)c(C#N)cc2CO1	HSF1 activator 102.6
COc1cc(Cl)c(CC(=O)c2c[nH]c3ccccc23)cc1OC	HSF1 activator 62
Cc1ccc(N=C(NOCc2ccc(Cl)cc2Cl)c2nonc2N)c(C)c1	HSF1 activator 59, T cruzi repl inconclusive
Cc1ccc(Cn2nc(C)c(NC(=O)CSc3nc4c(c(C(F)(F)F)n3)CCc3ccccc3-4)c2C)cc1	none
COc1cc(NC(=O)CSc2nc(C)cs2)cc(OC)c1	HSF1 inhib -81
COc1cc2nc(Nc3ccc(F)cc3)nc(N)c2cc1OC	none
OC(COc1ccc2cc(Br)ccc2c1)Cn1ccnc1 (stereo unspecified)	T cruzi repl 58
CCOC(=O)N1CCC(Nc2c(-c3ccccc3)c(=O)c2=O)CC1	HIF act 13
CC(=O)N1CCN(c2ccc(NC(=O)c3ccc([N+](=O)[O-])o3)cc2Cl)CC1	HSF1 inhib -88
CN(C)c1ccc(C(=O)N2CCCC2)cc1	none
COc1ccc(Oc2nc(-c3ccccc3)ncc2C(=O)O)cc1	none
O=C(NCCc1ccncc1)Nc1ccc(Cl)c(Cl)c1	HSF1 activator inconclusive, T cruzi repl 68
CCCN(CCC)CCCNC(=O)CS(=O)Cc1nc(-c2ccc(OC)c(OC)c2)oc1C (stereo unspecified)	HSF1 activator 55
Clc1ccc(-c2csc(Nc3ccccc3)[n+]2Cc2ccco2)c(Cl)c1	HSF1 activator 92
CCOC(=O)N1CCC(NC(=O)CN2C(=O)CSc3nc(C)cc(C)c32)CC1	HSF1 inhib -71 (no result: HIF act)
Cc1ccccc1OCC(=O)N(CC(C)C)c1c(N)n(CC(C)C)c(=O)[nH]c1=O	none
CCc1ccc(OCC(=O)N2CCc3ccccc32)cc1	HSF1 activator 65
CC(C)CCNC(=O)CSc1nc2ccsc2c(=O)n1NC(=O)c1ccccc1	none
COc1ccc(Cl)cc1Nc1nc(-c2cccnc2)cs1	T cruzi repl 56
COc1cc(/C=C2\CCCc3c2nc2ccccc2c3C(=O)O)cc(Br)c1O	none
COc1ccc(O)c(/C=N/NC(=O)c2ccc(CSc3nc(C)cc(C)n3)cc2)c1	Calb FLC 118.8, HIF act 29.0
Cc1cccc(CN(C)CCc2ccccn2)c1	T cruzi repl 61.3
O=C(OCc1ccccc1)/C(=C(\O)c1ccccc1Br)c1ccc(-c2ccccc2)cn1	none
O=C(N/N=C(\c1ccccc1)c1cccnc1)c1ccc(O)cc1	none
